# Screens as filed in PubChem.
# PLCb3 inh: PLC-beta3 (human) inhibition, primary screen | AID 720704 | inhibition, % at 12.2 µM | actives 0.18% (n = 370,000) | Purified PLC-beta3, fluorogenic substrate, fluorescence | Q01970; in the data active = inhibition above about 11%;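 also: 0% = median of compound wells on plate and 100% = full blocker control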
# PLCg1 inh: inhibitors of human phospholipase C gamma1; P19174; actives 0.84% (n = 370,000); purified PLC-gamma1, fluorogenic substrate, fluorescence; inhibition, % at 12.2 µM
# procasp7 counter: counter-screen: procaspase-7 (human) activation; activation, % at 8.5 µM; recombinant procaspase-7, Ac-DEVD-pNA absorbance 405 nm; D23A/D198A/D206A triple mutant, cannot self-cleave; scale: DMSO 0, 5 µM enzyme 100; actives 0.093% (n = 330,000); AID 463210;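 active = percent activation above the screen-wide mean plus 3 SD, cut at about 25% in these data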
#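 Replicates: singlicate. Assay system: Procaspase-7 triple mutant (PC-7 D3A). Signal: 405 nm absorbance of p-nitroaniline. Times: 1 h preincubation, 2 h reaction. Buffer or medium: Zinc-free HEPES pH 7.4 with 300 mM NaCl, 0.01% Triton X-100. Also added: DEVD-pNA substrate. Benchmarks: DMSO wells as 0%, DMSO with 5 µM added PC-7 as 100%.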
# proCasp3 act: activators of human procaspase-3; actives 0.11% (n = 330,000); activation, % at 8.5 µM; recombinant procaspase-3 D3A, Ac-DEVD-pNA absorbance 405 nm; AID 463141;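 active = activation above the mean of all tested compounds plus 3 SD, cut at about 21% in these data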;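 also: 0% = DMSO alone and 100% = DMSO wells spiked with extra 5 µM PC-3 D3A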
#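 material = Procaspase-3 D3A mutant | probe or stimulus = Ac-DEVD-pNA | compound = single dose, 8.5 µM nominal compound, 0.8% DMSO | timing = 1 h preincubation, 2 h reaction | measured by = 405 nm absorbance of p-nitroaniline, reads at 0 and 120 min | benchmarks = DMSO-only low control, 5 µM PC-3 D3A high control | repeats = singlicate, each compound tested once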
# sPLA2-III inh: Inhibits HGIII-sPLA2 liposome hydrolysis, primary screen; Q9NZ20; QFRET BODIPY PC-A2 liposome hydrolysis, fluorescence; inhibition, % at 12.2 µM; actives 0.56% (n = 370,000); AID 743126;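 active = inhibition above mean plus 3 SD of compounds lying within the high and low control bounds, cut at about 19% in these data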;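 also: 0% = median of test compound wells and 100% = no enzyme DMSO wells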
# Target sequence (Q9NZ20 whole entry, looked up): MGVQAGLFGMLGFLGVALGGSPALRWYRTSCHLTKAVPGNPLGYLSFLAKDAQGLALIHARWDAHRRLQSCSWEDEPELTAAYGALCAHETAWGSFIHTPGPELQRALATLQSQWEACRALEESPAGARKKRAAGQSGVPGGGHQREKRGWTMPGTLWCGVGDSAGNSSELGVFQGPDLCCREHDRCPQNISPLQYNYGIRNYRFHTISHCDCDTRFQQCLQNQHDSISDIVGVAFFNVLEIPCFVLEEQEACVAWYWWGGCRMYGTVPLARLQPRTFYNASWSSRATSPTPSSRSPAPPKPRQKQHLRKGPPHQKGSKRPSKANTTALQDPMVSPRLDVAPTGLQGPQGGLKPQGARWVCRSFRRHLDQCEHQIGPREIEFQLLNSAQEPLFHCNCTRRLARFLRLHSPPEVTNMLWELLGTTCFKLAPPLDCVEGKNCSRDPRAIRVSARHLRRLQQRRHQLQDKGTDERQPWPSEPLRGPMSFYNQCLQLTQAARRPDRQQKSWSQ
# PLCgamma1 ctr: PLC-gamma1 inhibition, counter-screen for PLC-beta3 hits; actives 3.1% (n = 3,300); AID 743258; inhibition, % at 12.3 µM; purified PLC-gamma1, fluorogenic substrate, fluorescence; shares compounds with PLCg1 inh
# PLCbeta3 conf: human PLC-beta3 inhibition, confirmation. actives 1% (n = 3,300). purified PLC-beta3, fluorogenic substrate fluorescence. inhibition, % at 12.3 µM. shares compounds with PLCg1 inh; in the data active = inhibition above about 11%
# * marks the source's active call; other numbers are inactive results; x = no result shown; ! = repeats disagree. Hits are enriched below; roughly 1.6% of the tested compounds scored in any of these assays. Rule as the data show it, unless noted: active = inhibition above about 9.5%; inactive = the rest.
SMILES,PLCb3 inh,PLCg1 inh,procasp7 counter,proCasp3 act,sPLA2-III inh,PLCgamma1 ctr,PLCbeta3 conf
COc1ccc(CC(=O)NCC2CCCN(Cc3cc(OC)cc(OC)c3)C2)cc1 (stereo unspecified),1,13*,5,5,6,-5,-4
CCCCCCCCCCOC(=O)Cn1c(COc2ccc(Cl)cc2)[n+](C)c2ccccc21,-3,13*,9,-3,-112,7,2
O=C(N/N=C/C(Cl)=C/c1ccc([N+](=O)[O-])cc1)C(=O)Nc1cccc(C(=O)O)c1,6,13*,-10,-5,10,-22,-19
CCC(NC(=O)c1ccc2c(c1)c(C)c(C)n2Cc1ccc(Cl)cc1)c1ccccc1 (stereo unspecified),-12,-20,x,x,3,x,x
O=C1C(=O)c2cccnc2-c2ncccc21,9,53*,x,x,-9,51*,8
S=C(NCc1ccc2c(c1)OCO2)NCc1ccc2c(c1)OCO2,0,-4,-16,-5,8,x,x
Cc1ccc(Cl)cc1NC(=O)C1CCCN1S(=O)(=O)c1ccc(-c2ccc(=O)[nH]n2)s1 (stereo unspecified),-5,3,7,4,-10,x,x
CC(=O)Nc1cccc(C(=O)OC(C)C(=O)NCc2ccc3c(c2)OCO3)c1 (stereo unspecified),-8,9.9*,-1,4,14,4,6
O=C(CCNS(=O)(=O)c1ccccc1C(F)(F)F)NCCCSc1ccccc1,-1,12*,-3,4,-47,-6,-1
O=C(Nc1cccc2ccccc12)c1ccccc1NS(=O)(=O)c1cccc2cccnc12,0,0,6,1,5,x,x
O=C(O)c1ccc(N=Nc2c(O)[nH]c3ccc(Br)cc23)cc1,-8,1,2,1,0,x,x
c1ccc(Cc2cnc(N3CCN(Cc4ccc5c(c4)OCCO5)CC3)nc2)cc1,4,9.8*,x,x,-5,-5,-6
Cc1ccc(S(=O)(=O)/N=C2/NC(=O)/C(=C\c3ccccc3)S2)cc1,-5,-1,-10,-2,-71,x,x
N#C/C(=C\c1ccccc1)C(=O)NNS(=O)(=O)c1cccc([N+](=O)[O-])c1,1,11*,-21,-22,-36,2,6
O=C(NCCc1ccncc1)C(F)(F)F,-1,11*,-2,6,12,-2,1
CCC(C)c1ccccc1N1CC(C(=O)N2CCN(S(=O)(=O)c3ccccc3Br)CC2)CC1=O (stereo unspecified),-5,0,-2,8,-14,x,x
Cc1ccccc1NC(=S)NNC(=O)c1ccoc1C,0,4,6,6,10,x,x
CN(C)S(=O)(=O)c1cccc(C(=O)NCC(C)(C)CNC(=O)c2cccc(S(=O)(=O)N(C)C)c2)c1,-2,9.9*,1,-2,-6,8,2
CCOC(=O)/C(C#N)=C1/C=CN(C)C=N1,8,10*,13,1,0,14*,9
COc1ccc(NC(=O)CN2CCC(C)CC2)cc1,9,12*,6,1,5,-6,-2
COC(=O)C(CC(C)C)NC(=O)C(Cc1ccccc1)NC(=O)C1CCCN1C(=O)OC(C)(C)C (stereo unspecified),1,0,0,-1,-5,x,x
O=C(NCc1ccccc1)c1cc(C2CCCCN2C(=O)c2ccccc2)on1 (stereo unspecified),-2,0,x,x,-7,x,x
CNC(=S)NNC(=O)c1cccn(Cc2cccc(C(F)(F)F)c2)c1=O,-25,-12,9,3,15,x,x
CCSc1cc(N2CCCC2)nc(-c2ccc(F)cc2)n1,11*,9,9,10,10,-6,-4
Oc1ccc(CNc2cccnc2)c2cccnc12,1,-1,x,x,3,x,x
SMILES,PLCb3 inh,PLCg1 inh,procasp7 counter,proCasp3 act,sPLA2-III inh,PLCgamma1 ctr,PLCbeta3 conf
C=CCNc1sc(C(=O)c2ccc(C)cc2)c(N)c1C#N,-20,-20,-6,-113,-8,x,x
CC(=O)NC(CC(=O)NCc1ccncc1)c1ccccc1 (stereo unspecified),-7,-2,2,-5,5,x,x
Cc1cccc(OC(C)C(=O)N(Cc2cccs2)C2CCS(=O)(=O)C2)c1C (stereo unspecified),3,13*,5,-1,-4,-4,2
O=C(c1ccco1)N1CCN(Cc2cc(=O)c(OCc3ccc([N+](=O)[O-])cc3)co2)CC1,4,11*,15,4,0,-2,-3
CCc1ccccc1NC(=O)CN(C)C(=O)COC(=O)c1cccnc1Cl,-1,10*,4,5,-3,-6,0
O=C(OCC(=O)C12CC3CC(CC(C3)C1)C2)c1ccc(O)cc1O,3,10*,7,-2,-32,2,3
COCC(=O)N(C)C[C@H]1N[C@@](C)(C(=O)OC)[C@H]2C(=O)N(Cc3ccccc3)C(=O)[C@@H]12,4,1,17,14,2,x,x
COc1ccnc2c1c(=O)n(Cc1ccc(Cl)cc1Cl)c(=O)n2C,-4,9.8*,8,2,-1,-14,-9
O=C(CN1CCN(C(=O)CNC(=O)c2ccc(N3CCCC3=O)cc2)CC1)Nc1cccc(F)c1,1,3,x,x,14,x,x
Cc1ccc(-n2nnnc2SCC(=O)c2c(N)n(C3CC3)c(=O)[nH]c2=O)cc1C,-7,1,-8,-2,6,x,x
Clc1ccc(CNCC2CCCO2)c(Cl)c1 (stereo unspecified),-1,10*,3,-4,4,0,2
COCCOC1CCN(C(=O)C2CCC(=O)N(CCc3ccccc3)C2)CC1 (stereo unspecified),-10,4,-9,-9,4,x,x
CC(OC(=O)c1ccc2c(c1)OCO2)C(=O)NC1CCCCC1 (stereo unspecified),2,11*,x,x,5,-7,-2
CC(C)OC(=O)c1ccc(N2C(=O)C3CC=CCC3C2=O)cc1 (stereo unspecified),1,-1,8,5,-9,x,x
CCCCCn1c(C(C)NC(=O)CCC)nc2ccccc21 (stereo unspecified),14*,7,15,2,4,-6,-1
Cc1[nH][nH]c(=O)c1C=NCc1cccnc1,7,11*,9,4,6,1,3
